B1: tRNA (parent)
chain: CUCUCGGUAGCCAAGUUGGUUUAAGGCGCAAGACUUUAAUUUAUCACUACGAAAUCUUGAGAUCGGGCGUUCGACUCGCCCCCGGGAGAUUUUUUCCUCGAGCAA

This sample holds only a part of the variants without activity. A value given as a limit tells only on which side of the number the result lay.

The variants in this data set derive from B1. The data set is described as follows: nonsense suppression (GFP-seq) (ratio to wild type); higher = more function; SUP4oc tRNA, yeast GFP reporter sort-seq. The procedure, abridged:
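Each variant's nonsense suppression (GFPSEQ) is a cell-share-weighted bin median GFP/RFP relative to the unmutated parent tRNA. Yeast with genome-integrated tRNA variants from a ~3% random-mutation library, a galactose-driven GFP ochre reporter and RFP were grown in raffinose/galactose medium with 80 mg/L adenine, then sorted into GFP/RFP bins for Illumina sequencing. Variants needed ≥100 reads and ≥30 cells.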
As for G10C A13G G15A U57C, the nonsense suppression is not above 0.026.
For the variant G10A G32C G88C, the nonsense suppression was not above 0.026.
The same measure for A9G C72A: 0.0268.
The same measure for A9G C72U: 0.0591; for G10A C56U G73A: not above 0.026.
The same measure for A9C C29U: 0.751; for G10U C77G: not above 0.026; for C11A U58A G69A: not above 0.026.
Consider C11U A89C, for which the nonsense suppression was not above 0.026.
In the case of C11G C12A U35G U55C U76A G84U it was not above 0.026.
The same measure for A9U C75U: 0.656.
On to C11A A30C U57A, for which the nonsense suppression is not above 0.026.
In the case of A9U C11G C68A it was not above 0.026.
Turning to C11U G84C A89C, the nonsense suppression is not above 0.026.
In the case of C11G U20C G25U U63G C75A G78C it was not above 0.026; in that of G10C A54U, not above 0.026; in that of C11U, not above 0.026.
In the case of A9G A54U U70C it was not above 0.026.
With A9G A13U A74C, the nonsense suppression was not above 0.026.
In the case of A9G U76G C80G it was not above 0.026; in that of A9C A54U, 1.21.
Turning to G10A U21G G67C C79A, the nonsense suppression is not above 0.026.
In the case of C11U G32U G69C G85C it was not above 0.026; in that of G10A U58A A62G U70A, not above 0.026.
In the case of A9U U55A it was not above 0.026; in that of A9U C12A A13C C72U C79A, not above 0.026.
The same measure for A9G C75A: 0.762.
Consider A9G C75U, for which the nonsense suppression was 1.17.
As to A9G G61A G85A, the nonsense suppression turned out to be 0.303.
The same measure for G10U C27A G85A: 0.159; for A9U G85C: 0.0283; for A9U G66A: 0.0305.
Turning to C11U G18C U20G U76G, the nonsense suppression was not above 0.026.
With G10C G26A G65A A87U, the nonsense suppression is not above 0.026.
The same measure for A9G U16A U55C: 0.188; for G10U A54C G86C: not above 0.026; for A9G U63A: 0.836.
For the variant A9G U63C, the nonsense suppression came out at 0.772.
With C12A A24C, the nonsense suppression was determined as 0.035.
The same measure for A9G C72G U76G G88U: not above 0.026; for A9G G73A: 0.12.
In the case of A9G G73U it was 0.053; in that of A9C U58G G61U, not above 0.026; in that of A9C U20G U21G G86A, not above 0.026.
Consider A9C U21C A62C C77A, for which the nonsense suppression is not above 0.026.
For the variant A9U G73A, the nonsense suppression turned out to be 0.0814.
The same measure for C11A U17C: not above 0.026.
The same measure for A9U A24C G66C C83U G85A: not above 0.026.
The same measure for C11A C12A U17G U22G G66A U76C A89C: not above 0.026.
Consider C11G A24G A74G, for which the nonsense suppression was not above 0.026.
In the case of A9U G18C it was not above 0.026; in that of A9U U17C, 0.128.
G10C C27G G73C: the nonsense suppression is not above 0.026.
On to G10U U20G U57C, for which the nonsense suppression was not above 0.026.
In the case of C11U G18A it was not above 0.026.
Regarding A9U A54U, the nonsense suppression was 0.222.
In the case of A9U A54C it was 0.0503; in that of A9U A54G, 0.0306.
The same measure for C11G C34A U63A G65C: not above 0.026; for C11G U35C A74U C82A: not above 0.026.
In the case of G10C C56G U71G it was not above 0.026; in that of C11G A23G C34A C81U, not above 0.026.
For the variant G10A G85U, the nonsense suppression is not above 0.026.
The same measure for C11U C27G A74G: not above 0.026.
Turning to A9G U21A, the nonsense suppression worked out at 0.36.
The same measure for A9G A14C A54G: not above 0.026; for G10A G32C: not above 0.026; for C11U G18U A60G: not above 0.026.
A9U C77U: the nonsense suppression turned out to be 0.0389.
Take A9U U16A: the nonsense suppression came to 0.13.
Regarding A9U U16G, the nonsense suppression was 0.202.
On to A9U G61A C72A, for which the nonsense suppression was not above 0.026.
Consider G10U G32C, for which the nonsense suppression is not above 0.026.
Regarding A9C C75A, the nonsense suppression is 0.938.
In the case of A9G C81U, the nonsense suppression was 0.028.
In the case of G10C A24U A30G A33U U55A C80U it was not above 0.026; in that of A9U A74U, 0.106.
In the case of A9U A74G, the nonsense suppression worked out at 0.0977.
Regarding A9G U22A U35G, the nonsense suppression was not above 0.026.
Take G10C C77U: the nonsense suppression is not above 0.026.
Regarding G10C C77G, the nonsense suppression is not above 0.026.
In the case of A9C U63G it was 0.0362; in that of A9C U63C, 0.202; in that of A9C A87G, 0.649.
For C11U C56G G73C G78A C79G, the nonsense suppression was not above 0.026.
As for A9U C11U G32C C34G A54U, the nonsense suppression is not above 0.026.
In the case of A9G U16G it was 0.551; in that of A9G U16A, 0.845.
The same measure for C11G U63A U70G: not above 0.026; for A9U C12G U35G C72A: not above 0.026.
G10C G26U G86A G88A: the nonsense suppression was not above 0.026.
In the case of A9C G61C G73C it was not above 0.026; in that of C11G C56G G84U, not above 0.026; in that of C11G G66A G69C, 0.0424.
In the case of C11G U16G U58A G61A G67C it was not above 0.026; in that of A9C U17G, 0.595.
The same measure for C11U G26A U63C: 0.212.
For the variant A9U U20G, the nonsense suppression was 0.12.
Turning to C11U U22C, the nonsense suppression is 0.0289.
The same measure for A9G U55C: 0.245; for A9U A31G: 0.193.
In the case of A9U C64U it was 0.0349.
Turning to G10A U63G, the nonsense suppression was determined as 0.0314.
The same measure for G10U G85C: not above 0.026; for G10U C34G U63A C81U: not above 0.026.
The same measure for A9U G25U G26C C64A G65A G73A: not above 0.026; for C11G C80G: not above 0.026; for G10U G66U G85A: not above 0.026.
G10C G15C G32U U63A: the nonsense suppression was not above 0.026.
The same measure for C11G A24U A62C C68G: not above 0.026; for A9G A13C C34G U63A C81G G84A G86U: not above 0.026; for A9U A33G: 0.0334.
The same measure for A9G A30U U58A: 0.23; for C11A A33G C77A C81G: not above 0.026; for C11G U16G G66A: not above 0.026.
With C11G A13U A62C, the nonsense suppression is not above 0.026.
In the case of U8G G18C G59A, the nonsense suppression was not above 0.026.
Consider A9C C11A C75A, for which the nonsense suppression is not above 0.026.
For the variant C11U A24U, the nonsense suppression is 0.031.
In the case of A9G C11U G61C it was not above 0.026; in that of G10A A13C, 0.0618.
As for G10A C29G A54G, the nonsense suppression was not above 0.026.
Turning to C11A A13G, the nonsense suppression is not above 0.026.
The same measure for A9G A30G G61A: 0.291.
Consider A9G C29U C75G, for which the nonsense suppression is 0.252.
As for A9U C12U, the nonsense suppression turned out to be 0.29.
As to A9G C82U, the nonsense suppression was determined as 0.531.
The same measure for C11U A33G A74C C83A: not above 0.026; for G10U C12G A31U G32U C68G: not above 0.026; for C11U G61C A87U: not above 0.026.
The same measure for A9U G19C G65C A74C: not above 0.026; for A9G A54C: 0.207; for A9G A54U: 0.196.
With C11U G61C, the nonsense suppression came to 0.0829.
C11U G66A: the nonsense suppression was not above 0.026.
In the case of G10A A31C it was not above 0.026; in that of G10U G84A G86U, not above 0.026.
Consider C11U A62G U63A, for which the nonsense suppression was not above 0.026.
In the case of C11A G26A U70A it was not above 0.026; in that of A9C A23G, 0.0661.
Take U8G U57C: the nonsense suppression was not above 0.026.
As to A9U G28U A62G U71G, the nonsense suppression is not above 0.026.
In the case of A9G C12A it was not above 0.026; in that of C11G G59A C64A, not above 0.026.
With C11G A33G, the nonsense suppression is not above 0.026.
Consider G10A A54C, for which the nonsense suppression stood at 0.0309.
With C11A A30G, the nonsense suppression stood at 0.0331.
The same measure for A9C A60U: 0.575; for A9C A60C: 0.0924; for A9U G25U: not above 0.026.
The same measure for A9C A31G: 0.857.
In the case of C11A U16C it was not above 0.026; in that of C11G C29G G61U, not above 0.026; in that of A9G G10U, 0.0476.
With A9G G10A, the nonsense suppression came out at 0.0344.
The same measure for C11U A24G G26C U71A: not above 0.026; for C11U A23G A31G U76A: not above 0.026.
In the case of G10U C27U C29A A60C U76G it was not above 0.026.
The same measure for G10C U21A: not above 0.026.
Turning to C11U G19A G25A C29U G59A, the nonsense suppression is not above 0.026.
In the case of A9G C27G it was not above 0.026.
The same measure for A9G C27U: 0.0421; for A9U A30G: 0.0995.
G10U C29A: the nonsense suppression is not above 0.026.
U8G G88A: the nonsense suppression stood at 0.228.
The same measure for C11U C29G: not above 0.026; for U8G G25U A54U U70G G73C: not above 0.026.
